Measured values gathered from unrelated publications.
Effect on: enzyme activity
Mode: inhibitor
HDAC1: Histone deacetylase 1 (HDAC1, Homo sapiens, UniProt Q13547)
PARP10: Protein mono-ADP-ribosyltransferase PARP10 (PARP10, Homo sapiens, UniProt Q53GL7)
HDAC8: Histone deacetylase 8 (HDAC8, Homo sapiens, UniProt Q9BY41)

Compound	target	method	IC50 [nM]
COc1ccc(N(Cc2nc(-c3cccc(Cl)c3)cs2)C(=O)CCCCCC(=O)NO)cc1	HDAC1	–	4.9
Cc1ccc(Cn2cc(-c3ccccc3C(N)=O)nn2)cc1	PARP10	–	> 10000
Nc1nc2c(ncn2[C@H]2CC[C@@H](COP(=O)(O)OP(=O)(O)OP(=O)(O)O)O2)c(=O)[nH]1	TERT (Tribolium castaneum, UniProt Q0QHL8)	fluorescence	550
O=C(NO)c1ccc(Cn2cnc3c(Nc4ccc(Cl)cc4)ncnc32)cc1	HDAC1	fluorescence	166
COc1ccc(N(Cc2nc(-c3ccc(F)cc3)cs2)C(=O)CCCCCC(=O)NO)cc1	HDAC1	–	0.9
NC/C(=C\F)COc1cccc(Cn2c(=S)[nH]c(=O)c3[nH]cnc32)c1	Protein-lysine 6-oxidase (Homo sapiens, UniProt P28300)	–	> 30000
O=C1CC[C@H](N2Cc3cc(N4CCN(CC5CCN(c6ccc([C@@H]7c8ccc(O)cc8CC[C@@H]7c7ccccc7)cc6)CC5)CC4)ccc3C2=O)C(=O)N1	ATP-dependent translocase ABCB1 (ABCB1, Homo sapiens, UniProt P08183)	–	900
O=C(NO)c1ccc(Cn2cnc3c(Nc4cccc([N+](=O)[O-])c4)ncnc32)cc1	HDAC1	fluorescence	148
O=c1[nH]c2c(nnn2-c2ccccc2)c2ccc(F)cc12	PARP10	–	> 10000
COc1ccc(N(Cc2csc(-c3ccc(Br)cc3)n2)C(=O)CCCCCC(=O)NO)cc1	HDAC1	–	1
Clc1ccc(Nc2ccncc2)cc1Cl	Uracil-DNA glycosylase (UNG, Homo sapiens, UniProt P13051)	–	> 99000
CC(C)COc1ccc(N(Cc2nc(-c3ccccc3)cs2)C(=O)CCCCCC(=O)NO)cc1	HDAC1	–	2.6
c1ccc2c(-c3cnn4cc(-c5ccc(N6CCNCC6)cc5)cnc34)ccnc2c1	TGF-beta receptor type-2 (TGFBR2, Homo sapiens, UniProt P37173)	–	89.7
O=c1[nH]c2c(nnn2Cc2c(F)c(F)c(F)c(F)c2F)c2ccc(F)cc12	PARP10	–	> 10000
COc1ccc(N(Cc2nc(-c3ccccc3)cs2)C(=O)CCCCCC(=O)NO)cc1	HDAC1	–	1.6
COc1cccc(Cn2nnc3c4ccc(F)cc4c(=O)[nH]c32)c1	PARP10	–	1660
COc1ccc(N(Cc2csc(-c3ccccc3Br)n2)C(=O)CCCCCC(=O)NO)cc1	HDAC1	–	1.3
COc1ccc(Nc2ncnc3c2ncn3Cc2ccc(C(=O)NO)cc2)cc1	HDAC8	–	112
COc1ccc(N(Cc2nc(-c3ccc(Br)cc3)cs2)C(=O)CCCCCC(=O)NO)cc1	HDAC1	–	3.6
O=C(NO)c1ccc(Cn2cnc3c(Nc4ccc(F)c(Cl)c4)ncnc32)cc1	HDAC8	–	154
O=c1[nH]c2c(nnn2Cc2ccccc2C(F)(F)F)c2ccccc12	PARP10	–	> 10000
COc1ccc(N(Cc2csc(-c3ccccc3Cl)n2)C(=O)CCCCCC(=O)NO)cc1	HDAC1	–	2.1
Cc1ccc(Cn2nnc3c4ccc(C(F)(F)F)cc4c(=O)[nH]c32)cc1	PARP10	–	> 10000
C=C(C)[C@@H]1CC[C@]2(C)CC[C@]3(C)[C@H](CC[C@@H]4[C@@]5(C)CC[C@H](O)C(C)(C)[C@@H]5CC[C@]43C)[C@@H]12	Seed linoleate 13S-lipoxygenase-1 (Glycine max, UniProt P08170)	–	110000
COc1cccc(Cn2nnc3c4ccccc4c(=O)[nH]c32)c1	PARP10	–	219
Cc1ccc(S(=O)(=O)NNc2ccc([N+](=O)[O-])cc2[N+](=O)[O-])cc1	Polyunsaturated fatty acid 5-lipoxygenase (ALOX5, Homo sapiens, UniProt P09917)	–	1330
